Measured values: ChEMBL document CHEMBL1667760, “Synthesis and biological evaluation of 3,5-diaryl isoxazoline/isoxazole linked 2,3-dihydroquinazolinone hybrids as anticancer agents” (2011)
Calls of active or inactive are those of the source. The calls are words filed in the database; no cut-off is given here.

What was measured:
HL-60(TB) = experiment: Cytotoxicity against human HL-60(TB) cells after 48 hrs by sulforhodamine B assay; type: functional; settings: HL-60, 48 h
How it was run: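 Run by the NCI 60 human tumour cell line screen. A one-dose pre-test across sixty lines came first. The main test then used a 5-log dose range (10^-4–10^-8 M). Values derived per cell line were GI50 (log molar concentration for 50% net growth inhibition), TGI (total growth inhibition) and LC50 (50% net cell death).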

HOP-62 = experiment: Cytotoxicity against human HOP62 cells after 48 hrs by sulforhodamine B assay; type: functional; settings: HOP-62, 48 h
How it was run: (§1)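 Run by the NCI 60-cell-line screen. A one-dose pre-test was done first, followed by the main test over a 5-log dose range (10^-4 to 10^-8 M). Results are reported as log molar GI50 (50% net growth inhibition), TGI (total growth inhibition) and LC50 (50% net cell death), with mean-graph midpoints across all lines.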

NCI-H23 = experiment: Cytotoxicity against human NCI-H23 cells after 48 hrs by sulforhodamine B assay; type: functional; settings: NCI-H23, 48 h; how it was run: as §1
HCC 2998 = experiment: Cytotoxicity against human HCC2998 cells after 48 hrs by sulforhodamine B assay; type: functional; settings: HCC 2998, 48 h; how it was run: as §1
HCT-116 = experiment: Cytotoxicity against human HCT116 cells after 48 hrs by sulforhodamine B assay; type: functional; settings: HCT-116, 48 h; how it was run: as §1
DU-145 = experiment: Cytotoxicity against human DU145 cells after 48 hrs by sulforhodamine B assay; type: functional; settings: DU-145, 48 h; how it was run: as §1
SF-539 = experiment: Cytotoxicity against human SF539 cells after 48 hrs by sulforhodamine B assay; type: functional; settings: SF-539, 48 h; how it was run: as §1
SNB-19 = experiment: Cytotoxicity against human SNB19 cells after 48 hrs by sulforhodamine B assay; type: functional; settings: SNB-19, 48 h
How it was run: (§2)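 NCI 60-cell-line panel screen of human tumor lines: a one-dose pre-test, then the main test over a 5-log range (10^-4–10^-8 M). GI50, TGI and LC50 are reported as log molar concentrations for 50% net growth inhibition, total growth inhibition and 50% net cell death. Mean graph midpoints are also calculated.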

LOX IMVI = experiment: Cytotoxicity against human LOXIMVI cells after 48 hrs by sulforhodamine B assay; type: functional; how it was run: as §1
SK-MEL-2 = experiment: Cytotoxicity against human SK-MEL-2 cells after 48 hrs by sulforhodamine B assay; type: functional; settings: SK-MEL-2, 48 h; how it was run: as §1
SK-MEL-5 = experiment: Cytotoxicity against human SK-MEL-5 cells after 48 hrs by sulforhodamine B assay; type: functional; settings: SK-MEL-5, 48 h; how it was run: as §1
OVCAR-4 = experiment: Cytotoxicity against human OVCAR4 cells after 48 hrs by sulforhodamine B assay; type: functional; settings: OVCAR-4, 48 h; how it was run: as §1
OVCAR-5 = experiment: Cytotoxicity against human OVCAR5 cells after 48 hrs by sulforhodamine B assay; type: functional; settings: OVCAR-5, 48 h; how it was run: as §1
OVCAR-8 = experiment: Cytotoxicity against human OVCAR8 cells after 48 hrs by sulforhodamine B assay; type: functional; settings: OVCAR-8, 48 h; how it was run: as §1
NCI/ADR-RES = experiment: Cytotoxicity against human NCI/ADR-RES cells after 48 hrs by sulforhodamine B assay; type: functional; how it was run: as §1
SK-OV-3 = experiment: Cytotoxicity against human SKOV3 cells after 48 hrs by sulforhodamine B assay; type: functional; settings: SK-OV-3, 48 h; how it was run: as §1
TK-10 = experiment: Cytotoxicity against human TK10 cells after 48 hrs by sulforhodamine B assay; type: functional; settings: TK-10, 48 h; how it was run: as §2
MCF7 [1] = experiment: Cytotoxicity against human MCF7 cells after 48 hrs by sulforhodamine B assay; type: functional; settings: MCF7, 48 h
How it was run: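 Cells were grown in RPMI 1640 with 10% FBS and 2 mM L-glutamine, plated at densities set by doubling time, and pre-incubated 24 h at 37 °C, 5% CO2. Drugs were tested at 0.1, 1, 10 and 100 µM in triplicate wells for 48 h continuous exposure. Cells were fixed with 10% TCA (final) and stained with 0.4% SRB. A540 was read against a 690 nm reference, and percent growth was calculated relative to control. Experiments were repeated three times.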

[2] = Cytotoxicity against human Hs 578T cells after 48 hrs by sulforhodamine B assay; type: functional; how it was run: as §1
T47D = experiment: Cytotoxicity against human T47D cells after 48 hrs by sulforhodamine B assay; type: functional; how it was run: as §2
MDA-MB-435 = experiment: Cytotoxicity against human MDA-MB-435 cells after 48 hrs by sulforhodamine B assay; type: functional; settings: MDA-MB-435, 48 h; how it was run: as §1
MCF7 [3] = experiment: Cell cycle arrest in human MCF7 cells assessed as accumulation at G2/M phase at 5 uM after 24 hrs using propidium iodide staining by flow cytometry relative to control; type: functional
How it was run: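 MCF-7 cells were seeded at 5×10^5 per 60 mm dish and grown 24 h. They were then exposed to 5 uM compound for a further 24 h, with untreated control cells alongside. Cells were trypsinised, fixed in ice-cold 70% ethanol (4 °C, 30 min), treated with 1 mg/ml RNase A (37 °C, 30 min) and stained with propidium iodide/citrate/Triton solution. DNA content was read by flow cytometry on 20,000 events.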

MCF7 [4] = experiment: Reduction of CDK1 expression in human MCF7 cells at 5 uM after 24 hrs by Western blotting; type: functional, cell-based
How it was run: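 MCF-7 cells, kept in DMEM with 10% fetal calf serum at 37 °C under 5% CO2, treated 24 h. Lysis in ice-cold RIPA with protease inhibitors; Bradford quantitation; 30 µg protein per lane on 12% SDS-PAGE, then PVDF. Primary antibodies (1:500) at 4 °C overnight; HRP secondary (1:2000); chemiluminescence detection; β-actin loading control.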

MCF7 [5] = experiment: Cytotoxicity against human MCF7 cells at 5 uM after 24 hrs by MTT assay
[6] = read-out: pLC50 (the source's name) (converted)

What does the source list for `COc1cc(C2NC(=O)c3ccccc3N2)ccc1OCCCCCOc1c(OC)cc(C2=NOC(c3cc(OC)c(OC)c(OC)c3)C2)cc1OC` (stereo unspecified)?
GI50 (HL-60(TB)): 11.2 µM; CC50 (HL-60(TB); [6]): > 100 µM; TGI (HL-60(TB); read-out: pTGI): > 100 µM; GI50 (HOP-62): 19.1 µM; CC50 (HOP-62; [6]): > 100 µM; TGI (HOP-62; read-out: pTGI (converted)): 81.3 µM; GI50 (NCI-H23): 0.603 µM; CC50 (NCI-H23; [6]): > 100 µM; TGI (NCI-H23; read-out: pTGI): > 100 µM; GI50 (HCC 2998): 19.1 µM; CC50 (HCC 2998; [6]): > 100 µM; TGI (HCC 2998; read-out: pTGI (converted)): 52.5 µM; GI50 (HCT-116): 0.708 µM; CC50 (HCT-116; [6]): > 100 µM; TGI (HCT-116; read-out: pTGI (converted)): 40.7 µM; GI50 (DU-145): 22.4 µM; CC50 (DU-145; [6]): > 100 µM; TGI (DU-145; read-out: pTGI): > 100 µM; GI50 (SF-539): 17.8 µM; CC50 (SF-539; [6]): > 100 µM; TGI (SF-539; read-out: pTGI (converted)): 89.1 µM; GI50 (SNB-19): 16.6 µM; CC50 (SNB-19; [6]): > 100 µM; TGI (SNB-19; read-out: pTGI): > 100 µM; GI50 (LOX IMVI): 14.1 µM; CC50 (LOX IMVI; [6]): > 100 µM; TGI (LOX IMVI; read-out: pTGI): > 100 µM; GI50 (SK-MEL-2): 35.5 µM; CC50 (SK-MEL-2; [6]): > 100 µM; TGI (SK-MEL-2; read-out: pTGI): > 100 µM; GI50 (SK-MEL-5): 0.112 µM; CC50 (SK-MEL-5; [6]): 0.933 µM; TGI (SK-MEL-5; read-out: pTGI (converted)): 0.324 µM; GI50 (OVCAR-4): 0.355 µM; CC50 (OVCAR-4; [6]): > 100 µM; TGI (OVCAR-4; read-out: pTGI): > 100 µM; GI50 (OVCAR-5): 36.3 µM; CC50 (OVCAR-5; [6]): > 100 µM; TGI (OVCAR-5; read-out: pTGI): > 100 µM; LC50 (OVCAR-8): > 100 µM; GI50 (OVCAR-8; read-out: pGI50 (converted)): 24.5 µM; TGI (OVCAR-8; read-out: pTGI): > 100 µM; GI50 (NCI/ADR-RES): 15.1 µM; CC50 (NCI/ADR-RES; [6]): > 100 µM; TGI (NCI/ADR-RES; read-out: pTGI): > 100 µM; GI50 (SK-OV-3): 25.1 µM; CC50 (SK-OV-3; [6]): > 100 µM; TGI (SK-OV-3; read-out: pTGI): > 100 µM; GI50 (TK-10): > 100 µM; CC50 (TK-10; [6]): > 100 µM; TGI (TK-10; read-out: pTGI): > 100 µM; GI50 (MCF7 [1]): 0.282 µM; CC50 (MCF7 [1]; [6]): > 100 µM; TGI (MCF7 [1]; read-out: pTGI): > 100 µM; GI50 [2]: 16.6 µM; CC50 [2, 6]: > 100 µM; TGI ([2]; read-out: pTGI): > 100 µM; GI50 (T47D): 0.191 µM; CC50 (T47D; [6]): > 100 µM; TGI (T47D; read-out: pTGI): > 100 µM; GI50 (MDA-MB-435): 0.417 µM; CC50 (MDA-MB-435; [6]): > 100 µM; TGI (MDA-MB-435; read-out: pTGI): > 100 µM; Activity (MCF7 [3]): 43.9%; Activity (MCF7 [4]): Active; Activity (MCF7 [5]): Active
